Experimental data taken from ChEMBL document CHEMBL1154901, “Quassidines A-D, bis-beta-carboline alkaloids from the stems of Picrasma quassioides” (J Nat Prod, 2010).

Assays:
RAW264.7 [1] = test: Antiinflammatory activity in mouse RAW264.7 cells assessed as inhibition of LPS-induced TNFalpha production by ELISA; assay type: functional, cell-based
Outline: (§1)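 RAW 264.7 cells in RPMI 1640, seeded at 5 × 10^5 cells/mL and cultured 1 h. Compound in DMSO was co-added with LPS (final 1 µg/mL). After 6 h culture, supernatant TNF-α and IL-6 were quantified with mouse ELISA kits. LPS-only and DMSO-only (no LPS) wells served as references.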

RAW264.7 [2] = test: Antiinflammatory activity in mouse RAW264.7 assessed as inhibition LPS-induced nitric oxide production cells after 24 hrs; assay type: functional, cell-based; details: RAW264.7, 24 h
Outline: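 RAW 264.7 cells in RPMI 1640 with 10% heat-inactivated FBS, seeded at 5 × 10^5 cells/mL and cultured 1 h. Compound in DMSO was added at various concentrations together with LPS (final 1 µg/mL), then incubated 24 h. Supernatant nitrite was measured with Griess reagent (1% sulfanilamide in 5% H3PO4 plus 0.1% naphthylethylene diamine) at 540 nm. Inhibitory rate versus LPS-only wells.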

RAW264.7 [3] = test: Antiinflammatory activity in mouse RAW264.7 cells assessed as inhibition of LPS-induced IL-6 production by ELISA; assay type: functional, cell-based; outline: as §1
RAW264.7 [4] = test: Cytotoxicity against mouse RAW264.7 cells after 24 hrs by MTT assay; assay type: cell-based; details: raw264.7, 24 h
Outline: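 RAW 264.7 macrophages seeded at 5 × 10^5 cells/mL in RPMI 1640 with 10% FBS. Compound in DMSO was added with LPS 1 µg/mL. Viability was read by MTT mitochondrial reduction colorimetric assay after 24 h exposure.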

SMILES	IC50 (RAW264.7 [1])	IC50 (RAW264.7 [2])	IC50 (RAW264.7 [3])	Activity (RAW264.7 [4])
C[C@]12CCC(=O)C=C1CC[C@@H]1[C@@H]2[C@@H](O)C[C@@]2(C)[C@H]1CC[C@]2(O)C(=O)CO [HYDROCORTISONE]	85.6 µM			
COc1cccc2c1[nH]c1c(CCC(OC)C(=O)c3nccc4c3[nH]c3ccccc34)ncc(OC)c12 (configuration not stated) [PICRASIDINE C]	> 100 µM	89.9 µM	> 100 µM	
COc1cccc2c1[nH]c1c([C@@H]3CC[C@H]3c3ncc(OC)c4c3[nH]c3ccccc34)ncc(OC)c12 [QUASSIDINE A]	88.4 µM	89.4 µM	> 100 µM	
COc1cccc2c1[nH]c1c(CCC(O)c3nccc4c3[nH]c3ccccc34)ncc(OC)c12 (configuration not stated) [QUASSIDINE B]				Toxic
COc1cnc(CCC(O)c2nccc3c2[nH]c2ccccc23)c2[nH]c3ccccc3c12 (configuration not stated) [QUASSIDINE C]				Toxic
COc1cccc2c1[nH]c1c(CCC(OC)c3nccc4c3[nH]c3ccccc34)ncc(OC)c12 (configuration not stated) [QUASSIDINE D]	> 100 µM	> 100 µM	> 100 µM	
